≈ marks a conversion by molar mass, not a printed value. Calls of active or inactive are those of the source. The calls are words filed in the database; no cut-off is given here.
What was measured:
Staphylococcus aureus [1] = assay: Disruption of biofilm formation in Staphylococcus aureus 8325-4 after 24 hrs by microtiter plate assay; type: functional, organism-based
Staphylococcus aureus [2] = assay: Toxicity in Staphylococcus aureus 8325-4 assessed as inhibition of bacterial growth; type: organism-based
Staphylococcus aureus [3] = assay: Inhibition of biofilm formation in Staphylococcus aureus 8325-4 after 24 hrs by microtiter plate assay; type: functional, organism-based; settings: for EC50: Staphylococcus aureus, 8325-4, 24 h
Summary of the method: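 Static 96-well crystal-violet assay with S. aureus 8325-4. Inoculum came from an overnight BHI agar culture, suspended in 0.9% NaCl to McF 0.5, 5 μL per well into TS medium containing compounds as monosodium salts at […]. Plates ran 24 h at 37 °C. Wells were rinsed three times, stained with 1% crystal violet for 15 min and eluted with 96% ethanol. Read at A630, at least triplicate.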

Staphylococcus aureus [4] = assay: Antibacterial activity against Staphylococcus aureus 8325-4 assessed as reduction of enrofloxacin MIC at 32 ug/ml by microbroth dilution method; type: functional
Summary of the method: (§1)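 Standard broth microdilution in Mueller-Hinton broth gave MICs. For the combination lines, enrofloxacin MIC was measured with the tested compound present at the stated concentration.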

Staphylococcus aureus [5] = assay: Antibacterial activity against Staphylococcus aureus 8325-4 assessed as reduction of enrofloxacin MIC at 1 ug/ml by microbroth dilution method; type: functional; summary of the method: as §1
Staphylococcus aureus [6] = assay: Inhibition of biofilm formation in Staphylococcus aureus 8325-4 at […] after 24 hrs by microtiter plate assay in presence of glucose; type: functional, organism-based
Summary of the method: (§2)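 Same static crystal-violet biofilm protocol as above, with 1% glucose added to the TS medium. S. aureus 8325-4 grew 24 h at 37 °C with the compound. Adherent cells were stained with crystal violet, eluted in ethanol and read at A630. Means come from three independent experiments.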

Staphylococcus aureus [7] = assay: Antibacterial activity against methicillin-resistant Staphylococcus aureus N315 assessed as reduction of enrofloxacin MIC at 1 ug/ml by microbroth dilution method; type: functional
Summary of the method: (§3)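 Standard microbroth dilution in Mueller-Hinton broth against methicillin-resistant S. aureus N315. The enrofloxacin MIC was determined with the test compound added to the broth.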

Staphylococcus aureus [8] = assay: Antibacterial activity against methicillin-resistant Staphylococcus aureus N315 assessed as reduction of enrofloxacin MIC at 8 ug/ml by microbroth dilution method; type: functional; summary of the method: as §3
Staphylococcus aureus [9] = assay: Antibacterial activity against methicillin-resistant Staphylococcus aureus N315 assessed as reduction of enrofloxacin MIC at 32 ug/ml by microbroth dilution method; type: functional; summary of the method: as §3
Staphylococcus aureus [10] = assay: Antibacterial activity against Staphylococcus aureus 8325-4 assessed as reduction of enrofloxacin MIC at 8 ug/ml by microbroth dilution method; type: functional; summary of the method: as §1
Staphylococcus aureus [11] = assay: Antibacterial activity against Staphylococcus aureus ATCC 29213 assessed as reduction of enrofloxacin MIC at 8 ug/ml by microbroth dilution method; type: functional; summary of the method: as §1
Staphylococcus aureus [12] = assay: Antibacterial activity against Staphylococcus aureus ATCC 29213 assessed as reduction of enrofloxacin MIC at 32 ug/ml by microbroth dilution method; type: functional; summary of the method: as §1
Staphylococcus aureus [13] = assay: Inhibition of biofilm formation in Staphylococcus aureus 8325-4 at 8 mM after 24 hrs by microtiter plate assay in presence of glucose; type: functional; settings: 8325-4, 24 h; summary of the method: as §2
Staphylococcus aureus [14] = assay: Antibacterial activity against Staphylococcus aureus ATCC 29213 assessed as reduction of enrofloxacin MIC at 1 ug/ml by microbroth dilution method; type: functional; summary of the method: as §1
Staphylococcus aureus [15] = assay: Antibacterial activity against Staphylococcus aureus ATCC 29213 by microbroth dilution method; type: functional; summary of the method: as §1
Staphylococcus aureus [16] = assay: Antibacterial activity against Staphylococcus aureus 8325-4 by microbroth dilution method; type: functional; summary of the method: as §1
Staphylococcus aureus [17] = assay: Antibacterial activity against methicillin-resistant Staphylococcus aureus N315 by microbroth dilution method; type: functional
Summary of the method: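 MIC against methicillin-resistant S. aureus N315, determined by standard microbroth dilution in Mueller-Hinton broth.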

COc1cc(C2Oc3c(O)cc(-c4cc(=O)c5c(O)cc(O)cc5o4)cc3C2CO)ccc1O (stereo unspecified)
Activity (Staphylococcus aureus [1]): inactive
Activity (Staphylococcus aureus [2]): Non-toxic
MBIC (Staphylococcus aureus [3]): > 124 µM
EC50 (Staphylococcus aureus [3]): 64 µg/mL (≈ 138 µM)

COc1cc(C2Oc3cc(-c4cc(=O)c5c(O)cc(O)cc5o4)ccc3OC2CO)ccc1O (racemic)
Activity (Staphylococcus aureus [1]): inactive
Activity (Staphylococcus aureus [2]): Non-toxic
MBIC (Staphylococcus aureus [3]): 32 µM
EC50 (Staphylococcus aureus [3]): 4 µg/mL (≈ 8.61 µM)

COc1cc([C@H]2Oc3cc(-c4cc(=O)c5c(O)cc(O)cc5o4)ccc3O[C@@H]2CO)ccc1O [HYDNOCARPIN]
Activity (Staphylococcus aureus [1]): inactive
Activity (Staphylococcus aureus [2]): Non-toxic
MBIC (Staphylococcus aureus [3]): 64 µM
EC50 (Staphylococcus aureus [3]): 16 µg/mL (≈ 34.5 µM)

COc1cc([C@H]2Oc3cc(-c4oc5cc(O)cc(O)c5c(=O)c4O)ccc3O[C@@H]2CO)ccc1O
Activity (Staphylococcus aureus [1]): inactive
Activity (Staphylococcus aureus [2]): Non-toxic
MBIC (Staphylococcus aureus [3]): 64 µM
EC50 (Staphylococcus aureus [3]): 16 µg/mL (≈ 33.3 µM)

COc1cc([C@H]2Oc3ccc(-c4cc(=O)c5c(O)cc(O)cc5o4)cc3O[C@@H]2CO)ccc1O
Activity (Staphylococcus aureus [1]): inactive
Activity (Staphylococcus aureus [2]): Non-toxic
MBIC (Staphylococcus aureus [3]): 64 µM
EC50 (Staphylococcus aureus [3]): 16 µg/mL (≈ 34.5 µM)

COc1cc([C@H]2Oc3ccc([C@H]4Oc5cc(O)cc(O)c5C(=O)[C@@H]4O)cc3O[C@@H]2CO)ccc1O [ISOSILYBIN A]
Activity (Staphylococcus aureus [1]): inactive
Activity (Staphylococcus aureus [2]): Non-toxic
MBIC (Staphylococcus aureus [3]): 124 µM
EC50 (Staphylococcus aureus [3]): 32 µg/mL (≈ 66.3 µM)

COc1cc([C@@H]2Oc3cc(-c4cc(=O)c5c(O)cc(O)cc5o4)ccc3O[C@H]2CO)ccc1O
MIC (Staphylococcus aureus [4]): 0.0625 µg/mL
Activity (Staphylococcus aureus [1]): inactive
MIC (Staphylococcus aureus [5]): 0.125 µg/mL
inhibition (Staphylococcus aureus [6]): Active
MIC (Staphylococcus aureus [7]): 1 µg/mL
Activity (Staphylococcus aureus [2]): Non-toxic
MIC (Staphylococcus aureus [8]): 0.5 µg/mL
MIC (Staphylococcus aureus [9]): 0.5 µg/mL
MIC (Staphylococcus aureus [10]): 0.0625 µg/mL
MIC (Staphylococcus aureus [11]): 0.0625 µg/mL
MIC (Staphylococcus aureus [12]): 0.0625 µg/mL
MBIC (Staphylococcus aureus [3]): 8 µM
EC50 (Staphylococcus aureus [3]): 2 µg/mL (≈ 4.31 µM)
inhibition at 8000 µM (Staphylococcus aureus [13]): 80%
MIC (Staphylococcus aureus [14]): 0.25 µg/mL

COc1cc(C2Oc3cc([C@H]4Oc5cc(O)cc(O)c5C(=O)[C@@H]4O)ccc3OC2CO)ccc1O (stereo partly specified) [SILIBININ]
Activity (Staphylococcus aureus [1]): inactive
Activity (Staphylococcus aureus [2]): Non-toxic
MBIC (Staphylococcus aureus [3]): > 124 µM
EC50 (Staphylococcus aureus [3]): 64 µg/mL (≈ 133 µM)

CCN1CCN(c2cc3c(cc2F)c(=O)c(C(=O)O)cn3C2CC2)CC1 [ENROFLOXACIN]
MIC (Staphylococcus aureus [15]): 1 µg/mL (≈ 2.78 µM)
MIC (Staphylococcus aureus [16]): 0.5 µg/mL (≈ 1.39 µM)
MIC (Staphylococcus aureus [17]): 2 µg/mL (≈ 5.56 µM)

— ChEMBL document CHEMBL3600361, “Hydnocarpin-Type Flavonolignans: Semisynthesis and Inhibitory Effects on Staphylococcus aureus Biofilm Formation” (J Nat Prod, 2015)
